Screens (PubChem)
T cruzi growth-1: T. cruzi intracellular proliferation inhibitors, primary screen, cell-based, beta-gal Tulahuen parasites, NIH3T3 host, luminescence | T. cruzi beta-gal in NIH3T3, GalScreen luminescence, 90 h | inhibition, % at 8.34 µM | hit rate 5.9% among 77,000;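 active = mean inhibition above about 93%, with at least 55% of replicates each passing it, limit read from the data, passing the limit was not always enough; inconclusive = only one of those two conditions holds; inactive = neither condition holds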
IDH1 mut inh: inhibitors of IDH1 R132H reductase, primary screen, biochemical, plate reader, single point | diaphorase/resazurin fluorescence, 60 min | inhibition, % at 10 µM | hit rate 0.18% among 70,000; in the data active = inhibition above about 34%; inconclusive = no clear call, values can overlap the other calls; inactive = below about 11%;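 also: 0% = DMSO and 100% = no enzyme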
KDM4C inh: inhibitors of GASC-1 (KDM4C) histone demethylase, primary screen, biochemical, single concentration HTS | Lysine-specific demethylase 4C (Homo sapiens), Q9H3R0 | GST-KDM4C 2-372, H3K9me3 peptide, LANCE TR-FRET | inhibition, % at 12.5 µM | hit rate 0.15% among 96,000;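 active = mean replicate inhibition above about 25%, with at least 55% of replicates also reaching it, limit read from the data, passing the limit was not always enough; inconclusive = only one of those two conditions met; inactive = neither condition met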
Target sequence (Q9H3R0 2-372 limits assumed): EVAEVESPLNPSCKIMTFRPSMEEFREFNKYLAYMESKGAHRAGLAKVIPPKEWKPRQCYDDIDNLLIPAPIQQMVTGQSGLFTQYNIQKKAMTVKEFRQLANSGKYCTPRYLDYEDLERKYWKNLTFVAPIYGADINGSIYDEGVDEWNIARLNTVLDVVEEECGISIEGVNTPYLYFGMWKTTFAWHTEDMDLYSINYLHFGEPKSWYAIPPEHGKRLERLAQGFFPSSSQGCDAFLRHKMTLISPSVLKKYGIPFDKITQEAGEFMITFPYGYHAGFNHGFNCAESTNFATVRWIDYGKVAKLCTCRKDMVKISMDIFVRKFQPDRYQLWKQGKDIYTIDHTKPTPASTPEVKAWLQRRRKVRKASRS
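Test system: N-terminal GST-fused human GASC-1 (KDM4C) fragment, residues 2-372; quantity: GASC-1 enzyme at 10 nM final in reaction; dosing: single dose; schedule: 30 min demethylation and 1 h detection at room temperature; signal: LANCE TR-FRET, excitation 340 nm, emissions 618 and 671 nm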
T cruzi growth-2: T. cruzi intracellular proliferation inhibitors, confirmation, cell-based, NIH3T3 host, beta-gal parasite, luminescence, cherry-pick. inhibition, % at 8.35 µM. shares compounds with T cruzi growth-1. T. cruzi beta-gal in NIH3T3, GalScreen luminescence, 90 h. hit rate 72% among 5,600;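 active = mean replicate inhibition above about 95% and at least 55% of replicates individually reaching it, limit read from the data; inconclusive = only one of the two criteria is met; inactive = neither criterion is met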
T cruzi growth-3: inhibitors of intracellular T. cruzi replication, confirmation, NIH3T3 host cells, beta-gal parasites, cherry-pick, set 2; shares compounds with T cruzi growth-1; T. cruzi beta-gal in NIH3T3, GalScreen luminescence, 90 h; inhibition, % at 2.09 µM; hit rate 21% among 5,600; AID 651740, 2012;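 active = mean inhibition above about 95%, with at least 55% of replicates also reaching it, limit read from the data; inconclusive = meets just one of the two conditions; inactive = meets neither condition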;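 also: plate controls were neutral control median for no effect and positive control median for full effect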
NIH3T3 tox: cytotoxicity in mouse NIH/3T3 fibroblasts, confirmation, cytotoxicity control for T. cruzi proliferation inhibitor project, cell-based, cherry-pick, single point; shares compounds with T cruzi growth-1; cytotoxicity (signal decrease), % at 8.35 µM; hit rate 14% among 5,600; AID 651742, 2012; NIH/3T3 viability, CellTiter-Glo ATP luminescence, 90 h;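 active = mean signal decrease across replicates above about 35% based on untreated-well scatter, with enough replicates individually passing, limit read from the data; inconclusive = no rule stated though some were filed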;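 also: 0% = median of neutral control wells and 100% = median of positive control wells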
NIH3T3 tox 2: NIH/3T3 fibroblast cytotoxicity, confirmation, cytotoxicity control, cell-based, cherry-pick, single point, set 2. NIH/3T3 viability, CellTiter-Glo ATP luminescence, 90 h. inhibition, % at 24.9 µM. AID 651744, 2012. shares compounds with T cruzi growth-1. hit rate 56% among 5,600;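 active = mean loss of cell viability signal at or above a set limit, and enough replicates individually reaching it; inconclusive = meets only the mean limit or only the replicate share; inactive = meets neither condition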;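 also: 0% = median of neutral control wells and 100% = median of positive control wells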
The depositor's hits bear a star; ? = inconclusive; / = no result given. Only a selection was taken, and hits are over-represented in it overall.

SMILES	T cruzi growth-1	IDH1 mut inh	KDM4C inh	T cruzi growth-2	T cruzi growth-3	NIH3T3 tox	NIH3T3 tox 2
Cn1c(SCC(=O)N2CCc3ccccc32)nnc1-c1ccco1	/	0	/	/	/	/	/
O=C(C[C@@H]1C[C@@H]2c3cc(NC(=O)NC4CCCC4)ccc3O[C@@H]2[C@@H](CO)O1)NCc1ccc(Cl)cc1	25	0	1	/	/	/	/
Cc1ccccc1-c1ccc([C@H]2[C@H]3CN(C(=O)Nc4ccccc4)CCCCN3[C@H]2CO)cc1	118*	/	0	112*	30	15	34*
Cn1cnc(S(=O)(=O)N2CCCCN3[C@H](CO)[C@@H](c4ccc(-c5ccc(F)cc5)cc4)[C@H]3C2)c1	-23	/	0	/	/	/	/
CNC[C@@H]1OCCCC[C@H](C)Oc2ccc(NS(C)(=O)=O)cc2C(=O)N([C@@H](C)CO)C[C@H]1C	32	1	2	/	/	/	/
COCC(=O)N1CCCCN2[C@H](C1)[C@@H](c1ccc(-c3ccc(OC)cc3)cc1)[C@@H]2CO	66	/	0	/	/	/	/
CCC(c1nc2ccccc2c(=O)n1-c1ccccn1)N1C(=O)c2ccccc2C1=O (configuration not stated)	/	0	/	/	/	/	/
N#C[C@@H]1[C@@H](c2ccccc2)[C@H](CO)N1C(=O)Cc1ccccc1	100*	/	-2	44	5	-22	-9
CC(C)CC#Cc1cnc2c(c1)C(=O)N([C@H](C)CO)C[C@@H](C)[C@@H](CN(C)S(=O)(=O)c1ccccc1)O2	83	1	1	/	/	/	/
Cc1ccc(S(=O)(=O)CCSc2cccc(C(=O)Nc3ccccc3)c2)cc1	/	0	/	/	/	/	/
C[C@@H]1CN([C@@H](C)CO)S(=O)(=O)c2ccc(-c3ccncc3)cc2O[C@H]1CN(C)C(=O)CC1CC1	118*	1	5	84	86	3	?
Cc1nn(C)c(C)c1/C=C/C(=O)C(C)(C)C	/	-1	/	/	/	/	/
Cc1ccc(S(=O)(=O)N(C)C[C@H]2OCCCC[C@H](C)Oc3ccc(NC(=O)NC4CCCCC4)cc3C(=O)N([C@@H](C)CO)C[C@H]2C)cc1	25	/	-1	/	/	/	/
Cc1ccccc1N1CCN(S(=O)(=O)CC23CCC(C[C@@H]2NC(=O)[C@@H](N)CCS(C)(=O)=O)C3(C)C)CC1 (some centres not stated)	/	-1	/	/	/	/	/
Cc1ccccc1-c1cc(C(=O)NCCCN2CCOCC2)c2cc(Cl)ccc2n1	/	0	/	/	/	/	/
C[C@H]1CN([C@@H](C)CO)S(=O)(=O)c2ccc(C#CC3CC3)cc2O[C@@H]1CN(C)C(=O)C1CCCCC1	111*	/	1	106*	92	11	45*
C/C=C/c1ccc([C@@H]2[C@@H](CO)N3CCCCN(S(=O)(=O)c4ccc(F)cc4)C[C@@H]23)cc1	85	/	-1	/	/	/	/
C[C@@H]1CCCCO[C@H](CN(C)Cc2ccc(C(F)(F)F)cc2)[C@H](C)CN([C@H](C)CO)C(=O)c2cc(NS(=O)(=O)c3cccs3)ccc2O1	101*	/	-1	99*	117*	25	105*
CS(=O)(=O)N(CC(=O)Nc1ccccc1C(F)(F)F)c1ccc2c(c1)OCCO2	/	0	/	/	/	/	/
C/C=C/c1ccc([C@H]2[C@@H](CNC(=O)C3CC3)N(C(=O)NCCC)[C@H]2CO)cc1	97*	/	-3	69	44	-21	-21
O=C(C[C@@H]1CC[C@H]2[C@@H](COC[C@H](O)CN2C(=O)Nc2ccc(Cl)c(Cl)c2)O1)NCc1ccccc1	94	/	0	/	/	/	/
C[C@H](CO)N1C[C@H](C)[C@@H](CN(C)C(=O)c2ccccc2F)Oc2ncc(C#Cc3cccc(F)c3)cc2C1=O	99*	1	-1	103*	36	-11	-10
C[C@H]1CN([C@@H](C)CO)C(=O)Cc2cc(NC(=O)C3CCCCC3)ccc2O[C@@H]1CN(C)Cc1ccc2c(c1)OCO2	99*	1	2	96*	33	-19	14
COc1ccc(S(=O)(=O)N(C)C[C@@H]2Oc3ncc(/C=C/c4ccccc4)cc3C(=O)N([C@H](C)CO)C[C@H]2C)cc1	/	0	-4	/	/	/	/
CN1C(=O)c2cc(NC(=O)c3cnccn3)ccc2OC[C@H]2O[C@@H](CC(=O)N[C@@H]3CCN(Cc4ccccc4)C3)CC[C@H]21	107*	/	2	97*	88	-27	-20
SMILES	T cruzi growth-1	IDH1 mut inh	KDM4C inh	T cruzi growth-2	T cruzi growth-3	NIH3T3 tox	NIH3T3 tox 2
O=C(C[C@@H]1CC[C@@H]2[C@H](COC[C@H](O)CN2Cc2cccc(Cl)c2)O1)Nc1nccs1	68	/	-1	/	/	/	/
O=C(C1CC1)N1CCCCN2[C@@H](CO)[C@H](c3ccc(C#CC4(O)CCCC4)cc3)[C@@H]2C1	77	/	/	/	/	/	/
C[C@H](CO)N1C[C@H](C)[C@H](CN(C)S(=O)(=O)c2ccccc2F)Oc2ncc(C#Cc3ccccc3F)cc2C1=O	?	0	-3	106*	69	26	58*
CCCC#Cc1ccc([C@H]2[C@@H](C#N)N(C(=O)C3CC3)[C@H]2CO)cc1	?	/	0	?	?	6	41*
CN1c2ccc(C#Cc3cccnc3)cc2[C@H]2[C@H](CCN2C(=O)c2cccnc2)[C@H]1CO	47	/	-1	/	/	/	/
C[C@@H]1CCCCO[C@@H](CN(C)Cc2ccc(C(F)(F)F)cc2)[C@H](C)CN([C@@H](C)CO)C(=O)c2cc(NC(=O)C3CCCCC3)ccc2O1	114*	2	-1	102*	112*	10	15
O=C(C[C@@H]1CC[C@@H]2[C@H](COC[C@@H](O)CN2C(=O)Nc2ccc(Cl)c(Cl)c2)O1)NCc1ccc(Cl)c(Cl)c1	109*	/	0	91	97*	3	90*
CC(C)CC#Cc1ccc2c(c1)O[C@@H](CN(C)C)[C@@H](C)CN([C@@H](C)CO)S2(=O)=O	26	-1	0	/	/	/	/
COc1cc([N+](=O)[O-])ccc1NC(=O)Nc1nn(Cc2ccc(Cl)c(Cl)c2)cc1Cl	/	0	/	/	/	/	/
